From article PMC10498798 (Mycobiology, 2023) come the findings set out here.

A word on the inhibition: it is the percentage by which the read-out fell short of the control.

Experiment [1] has as its system NO production in LPS-stimulated RAW 264.7 macrophages. Nature of the experiment: Nitrite. Format: cell-based, murine. Put shortly: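 RAW 264.7 cells were seeded at 2x10^5 per well and grown to about 70% confluence, then serum-starved in 1% FBS medium. Test compound was given at non-cytotoxic concentrations for 24 h at 37 °C, then cells were stimulated with 1 µg/mL LPS for 24 h. Supernatant nitrite was measured with Griess reagent (30 °C, 20 min) at 550 nm against a sodium nitrite standard curve. Runs were in triplicate, and IC50 came from inhibition-concentration plots.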

The test system of a further experiment is RAW 264.7 macrophages. Nature of the experiment: MTT cell viability of RAW 264.7 macrophages. Format: cell-based, murine. The method in brief:
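RAW 264.7 cells were kept in DMEM with 10% FBS and penicillin/streptomycin at 37 °C, 5% CO2. Exponential-phase cells (5x10^4 per well) were exposed to serially diluted test compound (50-25-12.5-6.25 µg/mL) plus 1 µg/mL LPS for 36 h. MTT (0.5 mg/mL) was then added for 4 h at 37 °C. Formazan was dissolved in DMSO and read at 570 nm. Runs were in triplicate.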

Experiment [2] concerns Vero cells (monkey kidney epithelial cells). In words: MTT cytotoxic assay, Vero cells. Format: cell-based. The settings on record: for IC50 Vero: MTT; for IC50: Primates, Vero. (In general: Tetrazolium assays rely on reduction of a dye to a coloured formazan, in cell work by metabolically active cells.)
Experiment [3] deals with Hep-G2 (Human hepatocellular carcinoma). Nature of the experiment: MTT cytotoxic assay, Hep-G2. Type of experiment: cell-based. The settings on record: for IC50: Homo sapiens, HepG2, 36 h, read-out: IC50 Hep-G2.
Experiment [4] relates to α-glucosidase from Saccharomyces cerevisiae. In words: Alpha-glucosidase inhibitory assay. Format: biochemical. The settings on record: for α-glucosidase inhibition rate: concentration of 400 µg/mL; for IC50: read-out: IC50 α-glucosidase, µM equivalent, converted from µg/mL.
Experiment [5] has as its system A549 (Human lung carcinoma). In words: MTT cytotoxic assay, A549. Format: cell-based. As to conditions: for IC50: Homo sapiens, A549, 36 h, read-out: IC50 A549.
Experiment [6] concerns MCF-7 (Human breast adenocarcinoma). In words: MTT cytotoxic assay, MCF-7. Type of experiment: cell-based. As to conditions: for IC50: Homo sapiens, MCF7, 36 h, read-out: IC50 MCF-7.
The target of experiment [7] is T1, porcine pancreatic lipase (Type II) (Sus scrofa, UniProt P00591).
T1 sequence (P00591 1-450): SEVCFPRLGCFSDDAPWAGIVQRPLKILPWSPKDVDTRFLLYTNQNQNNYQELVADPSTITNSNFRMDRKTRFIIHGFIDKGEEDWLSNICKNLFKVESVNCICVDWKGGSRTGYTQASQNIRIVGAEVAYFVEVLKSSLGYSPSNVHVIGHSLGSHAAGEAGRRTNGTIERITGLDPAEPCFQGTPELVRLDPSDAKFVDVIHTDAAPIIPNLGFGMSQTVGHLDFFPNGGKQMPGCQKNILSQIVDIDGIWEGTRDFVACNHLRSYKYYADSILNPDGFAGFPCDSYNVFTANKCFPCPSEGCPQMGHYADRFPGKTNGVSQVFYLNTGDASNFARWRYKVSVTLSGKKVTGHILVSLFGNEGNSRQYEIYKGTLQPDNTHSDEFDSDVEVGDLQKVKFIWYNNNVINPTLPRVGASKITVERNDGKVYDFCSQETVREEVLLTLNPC
Nature of the experiment: Lipase inhibitory assay. As to conditions: for inhibition at 500 µg/mL / inhibition at 125 µg/mL / inhibition at 250 µg/mL: read-out: Enzyme inhibition (pancreatic lipase). Type of experiment: biochemical. Put shortly: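 Porcine pancreatic lipase (Type II, 0.1 mg) was mixed with 6.66 μM p-nitrophenyl palmitate in ethanol/acetonitrile (2:1, v/v) and test compound in 0.061 M Tris-HCl, pH 8.5. The mixture was incubated at 37 °C for 25 min, stopped with ethanol, and substrate hydrolysis read at 405 nm. Runs were in triplicate. IC50 was estimated from inhibition-versus-concentration plots.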

[8] abbreviates: 36 h, read-out: IC50 Vero, MTT, 36 h.
Where [9] appears, read: Mus musculus, RAW264.7, read-out: NO inhibition.
The mark [10] stands for this setting: read-out: IC50 Vero, μM equivalent, converted from µg/mL.

Structures are written as SMILES. Converted amounts (≈) assume the structure as drawn. “Also recorded” adds a separate entry of the source. Like-named read-outs stand apart in the source and are kept apart here.

Regarding `COc1cc(O)cc(O)c1C(=O)/C=C/c1ccccc1` [Cardamonin, reference compound], the “NO half-maximal inhibitory concentration (IC50)” value in experiment [1] (LPS-stimulated RAW 264.7) is on record as 0.62 µg/mL. Further, the NO inhibition in experiment [1] (test concentration 0.81 µg/mL (3 µM), LPS 1 µg/mL) amounted to 86.93 ± 0.96%. Moreover, the Cell survival in the experiment on RAW 264.7 macrophages (test concentration 0.81 µg/mL (3 µM)) is 71.80 ± 0.51%.

Turning to `CC(C)[C@@H](C)/C=C/[C@@H](C)[C@H]1CC[C@H]2C3=C[C@@H](O)[C@@]4(O)C[C@@H](O)CC[C@]4(C)[C@H]3CC[C@]12C` [Compound (1), cerevisterol], the “IC50 Vero” value in experiment [2] (36 h) is “did not show any cytotoxicity”. Besides, the IC50 in experiment [2] (setting [8]), in experiment [3], in experiment [5] and in experiment [6] was greater than 50 µg/mL in each case. Moreover, in experiment [1] (setting [9]), the inhibition at 1 µg/mL worked out at 14.4 ± 1.5%. Besides, the inhibition at 5 µg/mL in experiment [1] (setting [9]) was 30.9 ± 1.04%. For the same compound, the inhibition at 25 µg/mL in experiment [1] (setting [9]) turned out to be 48.8 ± 1.43%. Also, the inhibition at 50 µg/mL in experiment [1] (setting [9]) worked out at 54.2 ± 1.27%. In experiment [3] (MTT, 36 h), the “IC50 Hep-G2” value is given as “no significant effect; also recorded: did not show any cytotoxicity”. In addition, the α-glucosidase inhibition rate in experiment [4] was 12.69 ± 1.06%. The “IC50 A549” value in experiment [5] (MTT, 36 h) is “no significant effect; also recorded: did not show any cytotoxicity”. Also, in experiment [6] (MTT, 36 h), the “IC50 MCF-7” value is given as “no significant effect; also recorded: did not show any cytotoxicity”. The inhibition at 500 µg/mL in experiment [7] amounted to 0%. Also, the Cell survival was found to be 98.05 ± 0.67% in the experiment on RAW 264.7 macrophages (test concentration 1 µg/mL), 97.69 ± 1.20% in the experiment with RAW 264.7 macrophages (test concentration 5 µg/mL), 96.78 ± 0.63% in the experiment with RAW 264.7 macrophages (test concentration 25 µg/mL) and 98.40 ± 1.73% in the experiment with RAW 264.7 macrophages (test concentration 50 µg/mL).

Take `CC(C)[C@@H](C)/C=C/[C@@H](C)[C@H]1CC[C@@H]2[C@]1(C)CC[C@H]1[C@]23C=C[C@]2(C[C@@H](O)CC[C@]12C)OO3` [Compound (2), ergosterol peroxide]: in experiment [2] (36 h), the “IC50 Vero” value is reported as 14.93 µg/mL (≈ 34.8 µM). Further, the IC50 in experiment [2] (setting [10]) was 11.5 µM; in experiment [3], 16.2 µg/mL (≈ 37.8 µM); in experiment [4], 51.1 µM; in experiment [5] it was 22.5 µg/mL (≈ 52.4 µM); in experiment [6], 27.1 µg/mL (≈ 63.2 µM); in experiment [7], greater than 1170 µM. Besides, the inhibition at 1 µg/mL in experiment [1] (setting [9]) worked out at 28 ± 0.84%. In addition, the inhibition at 5 µg/mL in experiment [1] (setting [9]) is 56.7 ± 1.29%. In addition, the inhibition at 25 µg/mL in experiment [1] (setting [9]) was found to be 81.4 ± 1.35%. Also, in experiment [4], the “IC50 α-glucosidase” value worked out at 21.89 µg/mL (≈ 51.1 µM). For the same compound, the α-glucosidase inhibition rate entry in experiment [4] is given as “greater than 50%”. Besides, the inhibition at 125 µg/mL in experiment [7] is 2.54 ± 1.6%. Also, the inhibition at 250 µg/mL in experiment [7] was found to be 11.7 ± 2.13%. In experiment [7], the inhibition at 500 µg/mL came to 25.9 ± 1.24%. Besides, the Cell survival is on record as 98.08 ± 1.26% in the experiment with RAW 264.7 macrophages (test concentration 1 µg/mL), 83.99 ± 1.05% in the experiment on RAW 264.7 macrophages (test concentration 5 µg/mL), 60.87 ± 2.21% in the experiment on RAW 264.7 macrophages (test concentration 25 µg/mL) and 2.18 ± 0.68% in the experiment on RAW 264.7 macrophages (test concentration 50 µg/mL).

On to `CC(C)[C@@H](C)/C=C/[C@@H](C)[C@H]1CCC2=C3C=C[C@@]4(O)C[C@@H](O)CC[C@]4(C)[C@H]3CC[C@@]21C` [Compound (3), (3β,5α,22E)-ergosta-6,8(14),22-triene-3,5-diol], for which the “IC50 Vero” value in experiment [2] (36 h) was 18.40 µg/mL (≈ 44.6 µM). In addition, the IC50 in experiment [2] (setting [8]) came to 10.4 µg/mL; in experiment [2] (setting [10]), 24.2 µM; in experiment [3], 2.89 µg/mL (≈ 7 µM); in experiment [4], 60 µM; in experiment [5] it was 18.5 µg/mL (≈ 44.9 µM); in experiment [6] it was 16.5 µg/mL (≈ 39.9 µM). Besides, the IC50 in experiment [7] was greater than 1210 µM. In addition, the inhibition at 1 µg/mL in experiment [1] (setting [9]) was 32.8 ± 0.73%. In experiment [1] (setting [9]), the inhibition at 5 µg/mL worked out at 55.2 ± 1.2%. Further, in experiment [1] (setting [9]), the inhibition at 25 µg/mL was 71.4 ± 1.38%. Moreover, in experiment [4], the “IC50 α-glucosidase” value came to 25.81 µg/mL (≈ 62.5 µM). Besides, the α-glucosidase inhibition rate entry in experiment [4] is recorded as “greater than 50%”. The inhibition at 125 µg/mL in experiment [7] was determined as 1.29 ± 1.11%. Also, the inhibition at 250 µg/mL in experiment [7] was 12.1 ± 0.95%. The inhibition at 500 µg/mL in experiment [7] worked out at 23.8 ± 2.31%. The Cell survival with RAW 264.7 macrophages (test concentration 1 µg/mL) is reported as 93.19 ± 0.49%; in the experiment on RAW 264.7 macrophages (test concentration 5 µg/mL), 93.86 ± 1.33%; in the experiment on RAW 264.7 macrophages (test concentration 25 µg/mL) it was 82.31 ± 0.78%; in the experiment on RAW 264.7 macrophages (test concentration 50 µg/mL) it was 1.70 ± 0.27%.

In the case of `Cc1c2ccncc2c(C)c2c1[nH]c1ccccc12` [Ellipticine, reference compound], the IC50 came out at 8.61 µg/mL in experiment [2] (setting [8]), 1.26 µg/mL (≈ 5.12 µM) in experiment [3], 1.38 µg/mL (≈ 5.6 µM) in experiment [5] and 2.69 µg/mL (≈ 10.9 µM) in experiment [6].
